Sampled rows, rich in hits. Any-hit rate of the full collection: about 2.6%.
Yeast growth inh – yeast BB579 growth reduction in restrictive medium; AID 804; S. cerevisiae BB579 growth, OD615, 48 h; 140,000 tested, 0.51% active; inhibition, % at 10 µM;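 active means inhibition above a set limit, 3 SD over the mean compound inhibition, cut at about 44% in these data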
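Assay system – yeast BB579 (DeaD) · Dosing – single compound dose of 10 µM, 0.25% DMSO final · Detection – OD615 turbidity measurement · Buffer or medium – CSMM-D restrictive synthetic medium containing dextrose (glucose) · Benchmarks – positive control amphotericin B 10 µg/mL · Incubation – 48 h exposure, 30 °C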
RAM inhibit – inhibitors of the yeast RAM network; S. cerevisiae dse1pr::URA3 reporter, 5-FOA growth OD615, 2 d; analog-sensitive cbk1-as2 kinase mutant strain; inhibition, % at 50 µM; 190,000 tested, 1.8% active;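 active means inhibition above a set limit, 3 SD over mean compound inhibition, cut at about 8.4% in these data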;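 further: 0% = DMSO-only wells with no growth and 100% = 10 µM 1-NA-PP1 full growth; inhibition rescues growth on 5-FOA so higher OD means more RAM inhibition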
Yeast lifespan up – yeast lifespan extension; S. cerevisiae growth with nicotinamide, OD615; deaD strain in restrictive glucose medium; 130,000 tested, 0.68% active; inhibition of the nicotinamide effect, % at 10 µM; AID 775;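 active means inhibition above a set limit, placed 3 SD over the median of all compounds, cut at about 26% in these data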;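 further: 0% = nicotinamide-treated wells and 100% = cells grown without nicotinamide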
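System: DeaD-strain S. cerevisiae / Buffer or medium: CSMM-D, restrictive glucose (dextrose) synthetic minimal medium / Probe or stimulus: nicotinamide, 1.5 mM, co-present with compound / Compound: one concentration, 10 µM, DMSO 0.25% / Incubation: 48 h compound exposure at 30 °C, humidified / Technique: optical density (absorbance) at 615 nm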
RAM 5-FOA – restores 5-FOA growth of efflux-deficient yeast | shares compounds with RAM inhibit | S. cerevisiae efflux-deficient reporter strain, 5-FOA growth OD615, 2 days | max inhibition, % | 1,200 tested, under 10 active | AID 1305; call rule not given here;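 further: plate controls were vehicle for no effect and reference inhibitor for full effect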
Numbers without * were called inactive; / = no result given.

SMILES	Yeast growth inh	RAM inhibit	Yeast lifespan up	RAM 5-FOA
COc1cccc(/C=C/C(=O)OCC(=O)Nc2cccc(S(=O)(=O)N(C)C)c2)c1	/	8.1	/	/
O=C(O)Cc1nn(Cc2ccc(Cl)cc2)c(=O)c2ccccc12	/	0.5	/	/
Nc1nc(SCC(=O)NCc2ccc(F)cc2)[nH]c(=O)c1NC(=O)c1ccc(Cl)cc1	-41.8	11.7*	4.0	0.7
COc1ccc(-c2noc(CCC(=O)Nc3cccc(C)c3)n2)cc1	-21.9	0.1	-3.4	/
COc1ccc(C(NC(=O)c2ccc(F)cc2)c2ccccc2)cc1 (stereo not drawn)	-27.8	1.4	3.4	/
COCCCNC(=O)c1cc(=O)n(Cc2ccc(Cl)cc2)c2ccccc12	/	-0.7	/	/
Cc1ccc(NC(=O)C2C(=O)N(CCO)C3(C)CC2c2ccccc2O3)cc1 (stereo not drawn)	2.0	0.2	-7.0	/
CC(C)c1ccc(/C=N/NC(=O)c2nnn(-c3nonc3N)c2CSC2=NCCS2)cc1	7.6	4.7	-2.2	/
COc1ccc(CCn2c(=S)[nH]c3ccc(N4CCOCC4)cc3c2=O)cc1OC	/	4.9	/	/
CCCNC(=O)CN(C1CCCCC1)S(C)(=O)=O	-45.3	0.1	-3.8	/
CC(c1ccco1)N(C(=O)c1ccccc1F)c1ccccn1 (stereo not drawn)	/	2.2	/	/
O=C(c1ccc(-n2c(SCc3cccc(F)c3)nc3ccccc3c2=O)cc1)N1CCOCC1	-2.1	2.0	-7.1	/
Cc1ccc(NN2C(=O)C=C(c3ccccc3)C2=O)cc1	/	0.5	/	/
CCOc1ccccc1NC(=S)NC(=O)CCCOc1ccc(Cl)cc1Cl	-87.6	12.2*	0.6	1.8
COC(=O)c1ccc(CN2CCN(CC=C(C)C)C(CCO)C2)cc1 (stereo not drawn)	/	0.2	/	/
CCCCOC(=O)c1ccc(NC(=O)c2c(Cl)ccc(Cl)c2OC)cc1	-36.2	17.9*	0.3	3.0
Cc1ccc(C(=O)N2CCN(S(=O)(=O)c3ccccc3[N+](=O)[O-])CC2)o1	/	-0.6	/	/
Cc1ccc(CSCC(=O)NCc2cccs2)cc1	/	0.9	/	/
CC(/C=N/NC(=O)c1sc(N)nc1C)=C\c1ccccc1	/	3.3	/	/
CN(C(=O)n1cnc2ccccc21)c1ccccc1	-14.5	0.3	1.7	/
Cc1ccc(C(C(=O)NC2CCCCC2)N2CCN(C(=O)c3ccco3)CC2)cc1 (stereo not drawn)	1.1	2.1	-6.5	/
Cc1ccc(S(=O)(=O)NCCSCc2ccccc2)cc1	-37.5	0.8	1.1	/
CSC1=N/C(=C\c2ccccc2F)C(=O)S1	-62.8	5.5	8.5	/
O=C(COC(=O)C(Cc1ccccc1)NC(=O)c1ccccc1)c1ccccc1 (stereo not drawn)	-40.4	6.3	9.1	/
Cc1ccc(S(=O)(=O)NNC(=O)C2COc3ccccc3O2)cc1C (stereo not drawn)	/	1.8	/	/
SMILES	Yeast growth inh	RAM inhibit	Yeast lifespan up	RAM 5-FOA
COc1ccc(Br)cc1C(=O)Nc1ccccc1-c1ccccc1	-13.1	12.0*	-16.4	3.4
O=C(O)c1cccc(N/N=C/c2cc(Br)cc(Br)c2O)c1	-41.3	7.1	2.3	/
O=C(NC(=S)Nc1cccc(Cl)c1N1CCOCC1)c1cccs1	/	3.2	/	/
COc1cccc(NC2=Nc3cccc4cccc2c34)c1	-28.1	1.6	-7.2	/
CC(=O)Oc1cccc(N2C(=O)c3ccc(C(=O)Nc4c[nH]c(=O)[nH]c4=O)cc3C2=O)c1	/	12.5*	/	2.8
O=C(COC(=O)c1ccc(-c2ccccc2)cc1)Nc1ccccc1-c1ccccc1	-29.6	11.8*	4.6	3.5
Cc1nc(N2CCOCC2)c2oc3ccccc3c2n1	-20.2	2.7	-18.2	/
CCc1ccc(-n2c(C)n[nH]c2=S)cc1	/	0.2	/	/
O=C(OCc1csc(-c2ccccc2)n1)c1ccc(O)cc1	/	-1.3	/	/
O=C(CCC(=O)OC(C(=O)c1ccccc1)c1ccccc1)Nc1ccccc1 (stereo not drawn)	-35.4	8.2	-29.2	/
O=C(c1cnn2c(C(F)F)cc(C3CC3)nc12)N1CCc2ccccc2C1	-4.1	0.0	-4.2	/
CC(C)CC(=O)NC(=S)Nc1nc(-c2ccccc2)cs1	-5.7	12.7*	6.3	1.8
CC(C)(CNC(=S)NCCc1ccccc1)CNC(=S)NCCc1ccccc1	73.4*	15.3*	-4.6	6.7
CC(=O)C(N=Nc1ccccc1)(Sc1nnc(-c2ccccc2)n1-c1ccccc1)C(C)=O	-71.8	11.5*	15.7	2.8
Cc1cc(C)c(OC2(c3ccccc3)OC(=O)c3ccccc32)c(C)c1 (stereo not drawn)	-40.5	12.3*	-2.6	3.2
CCSc1nnc(NC(=O)c2nc3nc(C)cc(C)n3n2)s1	/	0.9	/	/
Fc1ccc(-c2csc(N3CCC(c4ccccc4)C3)n2)cc1 (stereo not drawn)	-6.4	3.4	-14.4	/
COCCNC(=O)C12CC3CC(C1)CC(c1ccccc1)(C3)C2	/	0.7	/	/
C=CCOC(=O)C1=C(C)NC(SCC)=C(C#N)C1c1ccc(Cl)cc1 (stereo not drawn)	-43.6	12.5*	5.1	2.4
Cc1sc(NC(=S)NC(=O)C2CCCCC2)c(C(N)=O)c1C	-23.6	6.4	2.7	/
Cc1cc(C(=O)COC(=O)CC2Sc3ccccc3NC2=O)c(C)n1-c1ccccc1 (stereo not drawn)	-33.3	3.4	-1.8	/
CCOc1cc(CNc2ccc(CNc3ncn[nH]3)cc2)ccc1OCc1ccccc1	-10.8	12.2*	-4.8	6.7
O=C(CNS(=O)(=O)c1ccc2ccccc2c1)OCc1csc(-c2ccccc2)n1	-60.0	14.1*	1.7	2.6
Nn1c(Cc2cccc3ccccc23)nnc1SCCOc1ccc(F)cc1	-28.8	2.3	-5.2	/
COc1cc(NC(=O)CSCc2cnn(-c3ccccc3)c2-n2cccc2)cc(OC)c1	-52.4	19.8*	-2.5	2.4
SMILES	Yeast growth inh	RAM inhibit	Yeast lifespan up	RAM 5-FOA
CN1CCN(c2ccc(S(=O)(=O)N3CCCCC3)cc2[N+](=O)[O-])CC1	/	1.9	/	/
Clc1ccc(-c2csc(N3CCC(c4ccccc4)C3)n2)cc1 (stereo not drawn)	-36.5	13.5*	-7.9	6.6
COC(=O)Cc1ccc(N(Cc2ccccc2F)S(=O)(=O)c2ccc(Cl)cc2)cc1	-76.4	15.5*	13.7	1.1
COc1ccc(NC(=O)CNC(=O)c2cccs2)cc1Cl	/	1.6	/	/
Cc1ccc(S(=O)(=O)N2CCN(C(=O)C3COc4ccccc4O3)CC2)cc1C (stereo not drawn)	-49.5	17.1*	-2.3	3.4
CCN(CC)S(=O)(=O)c1cccc(-c2nnc(SCc3nnc(-c4ccccc4)o3)n2C)c1	-1.0	0.3	-7.5	/
Cc1ccccc1-c1nnn(CC(=O)Nc2ccc3c(c2)OCCO3)n1	/	11.5*	/	3.8
CC(NC(=O)CCN1C(=O)c2ccccc2C1=O)c1ccc2c(c1)CCCC2 (stereo not drawn)	-10.3	3.1	2.1	/
O=[N+]([O-])c1ccc(Cl)cc1Sc1nc2ccccc2o1	22.0	0.6	/	/
COc1cc(-c2nc(-c3cccc(C(F)(F)F)c3)no2)cc(OC)c1OC	-47.6	11.8*	-1.2	1.5
COC(=O)CN(c1ccc(F)cc1)S(=O)(=O)c1ccccc1	-5.4	-0.8	-5.9	/
COC(=O)c1c(NC(=O)c2ccc(C)cc2)sc(Cc2ccccc2)c1C	-22.7	13.8*	1.2	3.9
